What all share (type): cell membranes, Membrane
Experiment [1] in a line: Displacement of [3H]muscimol from GABAA receptor in Sprague-Dawley rat cerebral cortex membranes. In general terms: Loss of bound radioactivity is the signal in a displacement assay; it reports binding, not function.
Experiment [2] in a line: Displacement of [3H]muscimol from GABAA receptor in Sprague-Dawley rat spinal cord brainstem membranes.
A short description of experiment [3]: Displacement of [3H]strychnine from glycine receptor in rat spinal cord synaptosomal membranes. Put shortly:
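Rat spinal cord synaptosomal membranes (stored at -80 °C, used within 2 weeks; 0.2-0.4 mg protein per 1.2 mL) incubated 10 min at 4 °C with 2 nM [3H]strychnine plus increasing concentrations of competitor in 50 mM sodium-potassium phosphate, pH 7.1. Rapid glass-fiber filtration, 0.15 M NaCl rinse. Nonspecific binding with 0.1 mM unlabeled strychnine. Triplicate points; IC50 from mean of three independent curves.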

The term IC50 denotes the concentration at which inhibition is half-maximal.

As for `COc1c(O[C@@H]2O[C@H](C)[C@@H](O)[C@H](O)[C@H]2O)cc2c(c1OC)-c1ccc(SC)c(=O)cc1[C@@H](NC(C)=O)CC2`, the IC50 in experiment [1] was 6.2 µM; in experiment [2], 3.5 µM; in experiment [3] it was 1900 nM.

With `COc1c(O[C@@H]2O[C@H](CF)[C@@H](O)[C@H](O)[C@H]2O)cc2c(c1OC)-c1ccc(SC)c(=O)cc1[C@@H](NC(C)=O)CC2`, the values for the half-maximal inhibitory concentration (IC50) in experiment [1], in experiment [2] and in experiment [3] were 3.8 µM, 2 µM and 1300 nM, respectively.

`O=C1C[C@@H]2OCC=C3CN4CC[C@]56c7ccccc7N1[C@H]5[C@H]2[C@H]3C[C@H]46` [STRYCHNINE] yielded an IC50 in experiment [3] of 14 nM.

Turning to `COc1c(O[C@@H]2O[C@H](CO)[C@@H](O)[C@H](O)[C@H]2O)cc2c(c1OC)-c1ccc(SC)c(=O)cc1[C@@H](NC(C)=O)CC2` [THIOCOLCHICOSIDE], the IC50 in experiment [1] was 3.4 µM; in experiment [2], 1.9 µM; in experiment [3], 1500 nM.

On to `COc1c(O[C@@H]2O[C@H](CI)[C@@H](O)[C@H](O)[C@H]2O)cc2c(c1OC)-c1ccc(SC)c(=O)cc1[C@@H](NC(C)=O)CC2`, for which the IC50 in experiment [1] is 17.3 µM; in experiment [2], 8 µM; in experiment [3] it was greater than 100000 nM.

In the case of `COc1c(O[C@@H]2O[C@H](CN=[N+]=[N-])[C@@H](O)[C@H](O)[C@H]2O)cc2c(c1OC)-c1ccc(SC)c(=O)cc1[C@@H](NC(C)=O)CC2`, the IC50 is 7.8 µM in experiment [1], 8.2 µM in experiment [2] and 4300 nM in experiment [3].

`NCC(=O)O` [GLYCINE] had an IC50 in experiment [3] of 15800 nM.

The record behind these values is ChEMBL document CHEMBL1147142, “Novel 3-O-glycosyl-3-demethylthiocolchicines as ligands for glycine and gamma-aminobutyric acid receptors” (J Med Chem, 2007).
